Screening data (PubChem)
Rows were chosen to be rich in hits. Some 3% of all compounds tested hit in one or more screens of this group.
CaV13 FRET inh: Disruptors of the CACNA1D IQ motif to Ca2+-dependent inactivation inhibitor domain association, primary screening, Förster resonance energy transfer in intact living …. hit rate 0.098% among 340,000. inhibition, % at 12.3 µM. HEK cells, CFP/YFP FRET ICDI-IQ, plate reader, 10 min; percent FRET-ratio fall versus neutral wells;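 active = mean replicate inhibition of at least 30% and at least 1% of replicates passing that level; inconclusive = only one of the two criteria is met; inactive = neither criterion is met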;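 note: 0% = median of the neutral control wells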
T cruzi inh: inhibitors of intracellular T. cruzi growth, primary screen, luminescence, NIH3T3 host cells | T. cruzi beta-gal in NIH3T3, 90 h | inhibition, % (concentration not given with the values) | hit rate 1.4% among 300,000 | AID 1885, 2009;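 active = mean inhibition across valid replicates above about 55%, limit read from the data; inconclusive = mean below that limit but half or more replicates reach it; inactive = mean below it, under half of replicates reach it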;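 note: signal also drops with host cell toxicity which is not excluded here; 0% = plate median of DMSO wells and 100% = zero luminescence signal; higher percent means less beta-gal luminescence so fewer parasites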
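assay system = mouse NIH/3T3 fibroblasts infected with β-gal-expressing T. cruzi Tulahuen C4 | input = 5,000 NIH/3T3 host cells per well | buffer or medium = DMEM plus 2% FBS | timing = 3 h host attachment, then at least 90 h co-culture | measured by = GalScreen luminescence, 60 min | evaluation = luminescence reflecting intracellular parasite burden, expressed as percent inhibition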
N-glyco inh: increase of ERlucT glycosylation luciferase signal, primary screen, N-linked glycosylation inhibitor project, D54 ERlucT cells, luminescence, set 2. D54 ERlucT glycosylation luciferase reporter, 24 h; percent of 100 nM tunicamycin response. reporter increase, % at 12.5 µM. hit rate 0.23% among 360,000. AID 588692, 2011;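 active = mean luciferase reporter signal, scaled so untreated is 0 and the glycosylation-blocking control 100, at or above a set limit in every replicate; inconclusive = mean reaches the limit but not every replicate does; inactive = mean below the limit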;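 note: luciferase carries N-glycosylation sites so blocking glycosylation raises the light; 0% = median of neutral control wells and 100% = median of 100 nM tunicamycin wells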
PvdQ inh: P. aeruginosa PvdQ acylase inhibitors, primary screen, biochemical, fluorescence, plate reader and imaging, single point; PvdQ acylase [Pseudomonas aeruginosa LESB58]; purified PvdQ acylase; inhibition, % at 10 µM; hit rate 0.063% among 340,000; AID 488965, 2010; in the data active = inhibition above about 30%, passing the limit was not always enough; inconclusive = no clear call, values can overlap the other calls;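 note: 0% = vehicle neutral wells and 100% = reference inhibitor wells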
PfHsp90 yeast 2: growth inhibition of PfHsp90-expressing yeast, primary screen, antimalarial PfHsp90 inhibitor project, S. cerevisiae, BacTiter-Glo luminescence, single point, set 2. BacTiter-Glo ATP, 48 h; yeast lacking PDR1 and PDR3 efflux regulators. inhibition, % at 9.4 µM. hit rate 0.32% among 310,000. AID 504621, 2011;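 active = every replicate shows inhibition above about 80%, whatever the replicate mean, limit read from the data; inconclusive = mean inhibition reaches the set limit but some replicate falls short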;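 note: 0% = DMSO neutral controls and 100% = 20 µM radicicol positive controls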
HSF-1 act: HSF-1 activators, primary screen, NIH3T3-HGL cells, MG132 stress, luminescence, single point; NIH3T3-HGL HSF-1 luciferase reporter, 8 h; 100% = twice DMSO control signal; activation, % at 9 µM; hit rate 1.7% among 300,000;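 active = mean replicate activation of at least 50% with a set share of replicates each reaching 50%; inconclusive = only one of those two conditions met; inactive = mean below 50% and too few replicates reaching it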;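 note: 0% = median of the neutral control wells and 100% = twice that signal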
Numbers without * were called inactive; ? = inconclusive; / = no result given.

SMILES	CaV13 FRET inh	T cruzi inh	N-glyco inh	PvdQ inh	PfHsp90 yeast 2	HSF-1 act
COc1cc2c(cc1OC)CN(c1nc(CN3CCCC3)nc3sc(C)c(C)c13)CC2	9	69*	-3	-8	5	18
C/C(CC(=O)Nc1ccc(C)c(Cl)c1)=N\NC(=O)Cc1cnc(N)s1	-5	-11	2	-10	-1	61*
N#CC1=C(N)NC(SCC(=O)O)=C(C#N)C12CCCC2	-6	-14	-1	-5	-12	4
CC1(C(=O)O)CCCN1C(=O)c1cccc2ccccc12 (stereo not given)	-14	/	1	/	/	/
O=C(NC(=S)Nc1cccc2cccnc12)c1cccs1	-17	-15	4	4	-10	156*
CC(C)C[C@@H]1Cc2[nH][nH]c(=O)c2[C@H](C)O1	-5	/	/	/	/	/
O=c1[nH]c(CSc2ccccn2)nc2c1oc1ccccc12	-7	7	-16	-13	-8	108*
CCCC1(C(=O)O)NC(c2ccccc2O)C2C(=O)N(Cc3ccccc3)C(=O)C21 (stereo not given)	-8	0	0	-12	-6	2
CC1CN(CCOCCSc2ccccc2)CC(C)O1 (stereo not given)	-4	51	1	-5	2	-9
CCN(CCO)c1nc(SC)nc2c1sc1nc(-c3ccco3)c3c(c12)CCC3	/	-12	-1	12	-12	58*
Oc1c(C(c2ccccn2)N2CCC(Cc3ccccc3)CC2)cc(Cl)c2cccnc12 (stereo not given)	-28	17	/	/	/	-30
COC(=O)C(NNc1ccc(F)cc1)(NC(=O)c1ccccc1)C(F)(F)F (stereo not given)	-2	/	-2	11	-18	/
O=C(Nc1ccccc1Cl)N1CCN(c2ccc3nnc(-c4ccccc4)n3n2)CC1	/	20	8	-14	3	-10
CSCCC(=O)Nc1cc(S(=O)(=O)N2CCOCC2)ccc1N1CCN(C)CC1	-4	65*	1	-14	-8	-12
NC(=O)N1CCC2(CC1)NC(=O)N(c1ccccc1)N2	-1	2	1	-12	15	-7
CCN(CC)c1nc(C)nc2c1cnn2CCc1ccccc1	/	-8	0	-5	3	57*
COc1ccc(/C=C/C(=O)NC(=S)NNC(=O)c2cnccn2)cc1	-5	65*	-9	-2	97*	12
Oc1cc(-c2ccccc2)c2ccccc2c1	-4	-7	-2	-16	-114	157*
Cc1[nH]n(-c2ccccc2)c(=O)c1C(C[N+](=O)[O-])c1ccccc1Cl (stereo not given)	-1	-16	-3	-16	-52	146*
O=C(O)CNc1nc(-c2ccccc2)nc2c1oc1ccccc12	-5	6	3	-15	21	-15
CC(C)N(CCC(=O)c1ccc2ccccc2c1)Cc1ccccc1	-5	/	-9	4	114*	/
Cn1c(=O)n(C)c2cc(NC(=O)CCl)ccc21	-4	22	82*	7	/	5
O=C(O)Cn1c2ccccc2c2ccccc21	-3	-10	2	-8	28	-9
CCc1nc2c(OCCOC)cccn2c1N(C)C(=O)Nc1ccccc1OC	-6	/	4	/	/	/
O=C(Nc1nc2ccccc2[nH]1)c1ccc(OC(F)F)cc1	-3	14	-17	-2	20	68*
CCOC(=O)c1c(-c2ccc(C)o2)csc1NC(=S)NC(=O)N(C)C	-9	2	1	-14	-25	56*
